The source made the active and inactive calls. The calls are words filed in the database; no cut-off is given here.
Legend:
[1] = system: Rattus norvegicus; assay: Conditioned avoidance response (CAR) when administered perorally; format: functional; details: po
[2] = molecular target: T1, D(2) dopamine receptor (Rattus norvegicus, UniProt P61169); assay: Ability to bind at dopamine receptor D2 of rat corpus striatum by displacing [3H]spiperone
[3] = molecular target: Serotonin 1 (5-HT1) receptor (Rattus norvegicus, UniProt P28564+P30940+P19327+P28565); assay: Ability to bind at 5-hydroxytryptamine 1 receptor of rat hippocampus by displacing [3H]5-HT; format: tissue-based
Outline: (§1)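 Rat receptor radioligand displacement, five test-ligand concentrations used to calculate IC50, each assay in duplicate. Some compounds determined four times (in duplicate), with mean IC50 reported.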

[4] = molecular target: T2, Serotonin 2 (5-HT2) receptor (Rattus norvegicus, UniProt P30994+P08909+P14842); assay: Ability to bind at 5-hydroxytryptamine 2 receptor of rat cortex by displacing [3H]spiperone
[5] = molecular target: T3, 5-hydroxytryptamine receptor 1A (Rattus norvegicus, UniProt P19327); assay: Ability to bind at serotonin 5-hydroxytryptamine 1A receptors of rat hippocampus by displacing [3H]8-OH-DPAT; format: tissue-based; outline: as §1
T3 sequence (P19327 whole entry): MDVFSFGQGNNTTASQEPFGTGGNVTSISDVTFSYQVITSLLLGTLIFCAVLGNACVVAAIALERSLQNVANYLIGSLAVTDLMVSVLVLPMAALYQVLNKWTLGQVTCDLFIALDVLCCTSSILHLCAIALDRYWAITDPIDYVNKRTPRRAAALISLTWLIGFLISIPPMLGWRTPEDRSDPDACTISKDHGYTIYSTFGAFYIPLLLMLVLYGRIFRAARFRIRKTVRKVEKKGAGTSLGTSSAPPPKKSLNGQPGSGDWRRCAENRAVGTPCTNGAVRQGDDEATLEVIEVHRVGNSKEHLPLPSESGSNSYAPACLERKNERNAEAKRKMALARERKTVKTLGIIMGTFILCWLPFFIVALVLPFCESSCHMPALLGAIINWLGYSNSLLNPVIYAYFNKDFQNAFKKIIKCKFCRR

[6] = molecular target: T1, D(2) dopamine receptor; assay: Ability to bind at Dopamine receptor D2 of rat corpus striatum by displacing [3H]spiperone; outline: as §1
[7] = molecular target: T4, Adrenergic receptor alpha-1 (Rattus norvegicus, UniProt P15823+P23944+P43140); assay: Ability to bind at alpha-1 adrenergic receptor by displacing [3H]WB-4101; format: protein assay; outline: as §1
T4 sequence (P15823 whole entry): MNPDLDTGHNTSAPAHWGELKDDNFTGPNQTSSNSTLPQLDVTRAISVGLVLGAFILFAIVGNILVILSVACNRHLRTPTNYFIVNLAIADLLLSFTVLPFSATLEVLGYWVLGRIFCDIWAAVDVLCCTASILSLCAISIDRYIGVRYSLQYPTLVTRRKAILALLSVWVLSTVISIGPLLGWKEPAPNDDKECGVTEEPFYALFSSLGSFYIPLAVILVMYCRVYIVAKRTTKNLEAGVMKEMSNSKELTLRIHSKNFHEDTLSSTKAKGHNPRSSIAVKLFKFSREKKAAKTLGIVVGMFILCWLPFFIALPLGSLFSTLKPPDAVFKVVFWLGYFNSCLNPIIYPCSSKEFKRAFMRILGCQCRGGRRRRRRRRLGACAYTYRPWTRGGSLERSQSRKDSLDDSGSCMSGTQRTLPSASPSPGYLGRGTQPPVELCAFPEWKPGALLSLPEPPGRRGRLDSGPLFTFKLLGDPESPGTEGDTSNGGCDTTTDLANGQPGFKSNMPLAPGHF
T4 sequence (P23944 whole entry): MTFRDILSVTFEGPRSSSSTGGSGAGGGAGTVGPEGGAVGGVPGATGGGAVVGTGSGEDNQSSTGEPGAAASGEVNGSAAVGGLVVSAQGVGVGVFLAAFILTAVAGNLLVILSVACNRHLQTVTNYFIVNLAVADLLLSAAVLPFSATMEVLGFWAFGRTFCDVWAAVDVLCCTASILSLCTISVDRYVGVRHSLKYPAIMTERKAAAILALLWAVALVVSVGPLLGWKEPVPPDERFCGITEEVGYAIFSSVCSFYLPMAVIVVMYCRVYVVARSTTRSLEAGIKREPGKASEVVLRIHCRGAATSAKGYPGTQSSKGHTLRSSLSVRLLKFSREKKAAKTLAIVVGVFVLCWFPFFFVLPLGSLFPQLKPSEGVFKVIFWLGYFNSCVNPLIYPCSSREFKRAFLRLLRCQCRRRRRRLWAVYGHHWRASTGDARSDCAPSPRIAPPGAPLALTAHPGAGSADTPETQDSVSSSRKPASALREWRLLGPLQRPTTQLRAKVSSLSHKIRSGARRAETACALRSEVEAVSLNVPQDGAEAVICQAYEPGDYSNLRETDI
T4 sequence (P43140 whole entry): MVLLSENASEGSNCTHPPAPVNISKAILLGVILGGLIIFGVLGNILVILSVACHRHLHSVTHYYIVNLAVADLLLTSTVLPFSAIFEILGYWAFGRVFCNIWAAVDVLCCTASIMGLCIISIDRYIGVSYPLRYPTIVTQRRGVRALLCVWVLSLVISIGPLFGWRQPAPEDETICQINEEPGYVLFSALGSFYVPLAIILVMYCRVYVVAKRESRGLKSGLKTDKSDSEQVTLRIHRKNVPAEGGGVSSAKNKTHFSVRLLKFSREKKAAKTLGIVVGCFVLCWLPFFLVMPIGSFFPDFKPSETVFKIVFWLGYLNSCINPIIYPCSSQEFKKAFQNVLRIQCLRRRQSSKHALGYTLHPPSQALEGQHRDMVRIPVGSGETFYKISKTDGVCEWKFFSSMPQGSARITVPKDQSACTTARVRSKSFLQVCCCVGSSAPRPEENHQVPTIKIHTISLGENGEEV

[8] = molecular target: T2, Serotonin 2 (5-HT2) receptor; assay: Ability to bind at serotonin 5-hydroxytryptamine 2 receptors of rat cortex by displacing [3H]spiperone
[9] = system: Mus musculus; assay: Blockade of apomorphine-induced climbing in mice when administered perorally; IA Inactive; format: functional, organism-based
Outline: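 Male mice habituated 30 min in individual cages, then dosed orally (distilled H2O or 0.5% Methocel suspension, 10 mL/kg) or vehicle. Apomorphine 1.5 mg/kg sc given 30 min later. Climbing scored at 10, 20, 30 min post-apomorphine. At least five animals per dose, maximum 100 mg/kg.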

[10] = system: Rattus norvegicus; assay: Blockade of apomorphine-induced stereotypy in rats when administered perorally; format: functional; details: po
[11] = system: Rattus norvegicus; assay: Induction of catalepsy in rats when administered perorally and maximum dose examined was 4 times the ED50 value established in CAR; Inactive; format: functional, organism-based
[12] = molecular target: T3, 5-hydroxytryptamine receptor 1A; assay: Ability to bind at 5-hydroxytryptamine 1A receptor of rat hippocampus by displacing [3H]8-OH-DPAT; format: tissue-based; outline: as §1
[13] = molecular target: T4, Adrenergic receptor alpha-1; assay: Ability to bind at Alpha-1 adrenergic receptor by displacing [3H]WB-4101; format: protein assay
[14] = system: Rattus norvegicus; assay: Blockade of Sidman-avoidance activity in rats when administered perorally; format: functional
Outline: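 Rats trained in once-daily Sidman sessions until stable; non-learners after 3 days replaced. Twelve rats dosed 30 min before session. Each rat compared with mean of its previous three drug-free days by paired t test. Testing continued to minimally effective dose; maximum usually 100 mg/kg. MED is mean over 12 animals.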

T1 sequence (P61169 whole entry): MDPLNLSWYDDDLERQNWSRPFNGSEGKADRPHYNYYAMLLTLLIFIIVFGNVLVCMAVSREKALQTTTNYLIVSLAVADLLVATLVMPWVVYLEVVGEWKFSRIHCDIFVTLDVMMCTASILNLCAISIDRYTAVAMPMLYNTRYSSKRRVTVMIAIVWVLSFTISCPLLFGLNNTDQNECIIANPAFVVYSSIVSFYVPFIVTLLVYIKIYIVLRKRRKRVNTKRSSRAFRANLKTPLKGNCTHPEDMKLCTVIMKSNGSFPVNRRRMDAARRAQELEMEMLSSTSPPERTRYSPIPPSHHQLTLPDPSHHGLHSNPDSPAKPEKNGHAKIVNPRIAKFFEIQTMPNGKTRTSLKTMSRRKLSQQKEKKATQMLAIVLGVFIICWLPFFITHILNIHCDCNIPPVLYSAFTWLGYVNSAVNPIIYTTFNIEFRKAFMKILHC

Row | Compound | ED50 [1] [mg/kg] | IC50 [2] [nM] | IC50 [3] [nM] | IC50 [5] [nM] | IC50 [6] [nM] | IC50 [8] [nM] | other results
1 | Cl.O=C1SC2(CCCC2)C(=O)N1CCCCN1CCN(c2nccc3sc(Br)cc23)CC1 | > 100 | 440 | 25.3 | – | – | – | IC50 [4]: 116 nM
2 | Cc1cc2c(N3CCN(CCCCN4C(=O)CC(C)(C)CC4=O)CC3)nccc2o1.Cl | 13.8 | – | – | 4.9 | 708 | – | –
3 | Cl.O=C1c2ccccc2S(=O)(=O)N1CCCCN1CCN(c2nccc3sccc23)CC1 | > 62.5 | – | 2.3 | 0.68 | 320 | 5.7 | IC50 [7]: 1.2 nM
4 | Cc1cc2c(N3CCN(CCCC(O)c4ccc(F)cc4)CC3)nccc2o1.Cl (configuration not stated) | 23.2 | – | – | 6.2 | – | – | –
5 | CC1CC(=O)N(CCCCN2CCN(c3nccc4sccc34)CC2)C(=O)C1.Cl | 2.9 | – | 8.8 | 1.3 | 663 | 4.2 | MED50 [9]: inactive; ED50 [10]: 39.5 mg/kg; ED50 [11]: inactive
6 | CC1(C)CC(=O)N(CCCCN2CCN(c3nccc4occc34)CC2)C(=O)C1.Cl | 4.2 | 626 | – | – | – | – | IC50 [12]: 8.64 nM; IC50 [13]: 47 nM
7 | Cl.OC(CCCN1CCN(c2nccc3occc23)CC1)c1ccc(F)cc1 (configuration not stated) | 3.1 | – | – | 12.4 | 339 | 55.2 | IC50 [7]: 23.8 nM
8 | O=C1CSCC(=O)N1CCCCN1CCN(c2nccc3sccc23)CC1 | 31.9 | – | – | 1.15 | 608 | 6.7 | IC50 [7]: 1.1 nM
9 | Cl.O=C1CSCC(=O)N1CCCCN1CCN(c2nccc3occc23)CC1 | 35.8 | – | – | – | > 1000 | – | –
10 | CC1(C)CC(=O)N(CCCCN2CCN(c3nccc4sc(Br)cc34)CC2)C(=O)C1.Cl | 65.3 | – | 3.7 | – | 228 | 70.9 | IC50 [7]: 27.2 nM
11 | Cl.O=C1SC2(CCCC2)C(=O)N1CCCCN1CCN(c2nccc3occc23)CC1 | 9.2 | 331 | – | – | – | – | IC50 [13]: 23.5 nM
12 | Cl.O=C1CCCC(=O)N1CCCCN1CCN(c2nccc3sccc23)CC1 | 5.4 | – | – | 2.5 | – | 19.1 | MED50 [9]: inactive; MED ([14]; po): 20 mg/kg; ED50 [10]: 55.6 mg/kg; ED50 [11]: inactive
13 | Cc1cc2c(N3CCN(CCCCN4C(=O)SC5(CCCC5)C4=O)CC3)nccc2s1.Cl | 35.4 | 279 | 3.6 | – | – | – | IC50 [4]: 43.4 nM
14 | Cl.O=C1SC2(CCCC2)C(=O)N1CCCCN1CCN(c2nccc3sccc23)CC1 | 11.6 | 88.3 | 8.1 | – | – | – | MED50 [14]: 5 mg/kg; ED50 [10]: 35.2 mg/kg; IC50 [4]: 3.9 nM; IC50 [13]: 30.5 nM
15 | Cl.Cn1ccc2c(N3CCN(CCCCN4C(=O)CC(C)(C)CC4=O)CC3)nccc21 | 67.2 | – | – | – | > 1000 | – | –
16 | Cl.O=C1c2ccccc2C(=O)N1CCCCN1CCN(c2nccc3sccc23)CC1 | 38.9 | – | 5.3 | 2.7 | 306 | 2.8 | IC50 [7]: 0.69 nM
17 | Cc1cc2c(N3CCN(CCCCN4C(=O)SC5(CCCC5)C4=O)CC3)nccc2o1.Cl | 28.4 | 751 | – | – | – | – | IC50 [12]: 2.2 nM; IC50 [13]: 27.5 nM
18 | Cl.Cn1ccc2c(N3CCN(CCCCN4C(=O)SC5(CCCC5)C4=O)CC3)nccc21 | 59.5 | 517 | – | – | – | – | IC50 [12]: 246 nM
19 | Cl.Cn1ccc2c(N3CCN(CCCCN4C(=O)COCC4=O)CC3)nccc21 | > 100 | – | – | – | > 1000 | – | –

— ChEMBL document CHEMBL1124475, “The thieno[3,2-c]pyridine and furo[3,2-c]pyridine rings: new pharmacophores with potential antipsychotic activity” (J Med Chem, 1989)
